The record followed here is ChEMBL document CHEMBL2311303, “Synthesis and anticancer activity of a novel series of 9-O-substituted berberine derivatives: a lipophilic substitute role” (Bioorg Med Chem Lett, 2013).

The test system of assay [1] is HepG2. Nature of the assay: Induction of apoptosis in human HepG2 cells assessed as necrotic cells at 0.5 uM after 24 hrs using annexin-V/FITC/propidium iodide staining by flow cytometry analysis (reference value: 0.51%). Type of assay: functional. The method, boiled down:
(§1)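 HepG2 cells exposed for 24 h to 0.25, 0.5 or 1.0 µM, with vehicle alone as control. Cells then double-stained with annexin V-FITC/PI and analysed by flow cytometry. Quadrant read-out: annexin V-positive/PI-negative cells counted as early apoptotic.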
A general note: Flow cytometry measures light scatter and fluorescence of single cells or particles in a stream.

The subject of assay [2] is HepG2. Description: Induction of apoptosis in human HepG2 cells assessed as necrotic cells at 1 uM after 24 hrs using annexin-V/FITC/propidium iodide staining by flow cytometry analysis (reference value: 0.51%). The format is functional. The essentials: as §1
The subject of assay [3] is HepG2. Description: Induction of apoptosis in human HepG2 cells assessed as viable cells at 0.25 uM after 24 hrs using annexin-V/FITC/propidium iodide staining by flow cytometry analysis (reference value: 94.29%). The format is functional. The conditions noted are these: HepG2, 24 h, read-out: Activity. The method, boiled down: as §1
In assay [4] the test system is HepG2. Nature of the assay: Induction of apoptosis in human HepG2 cells assessed as late apoptotic cells at 0.25 uM after 24 hrs using annexin-V/FITC/propidium iodide staining by flow cytometry analysis (reference value: 3.16%). Type of assay: functional. The essentials: as §1
In assay [5] the test system is HepG2. Nature of the assay: Induction of apoptosis in human HepG2 cells assessed as morphological changes at 20 uM after 24 hrs using Hoechst 33258 staining by fluorescence microscopic analysis. Type of assay: functional, cell-based. The method, boiled down:
(§2)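 HepG2 cells left untreated or exposed for 24 h, at 20 µM or at 0.5 or 1.0 µM depending on compound. Cells then stained with Hoechst 33258 and nuclear morphology examined by fluorescence microscopy at ×400.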

Assay [6] concerns HepG2. Description: Induction of apoptosis in human HepG2 cells assessed as early apoptotic cells at 1 uM after 24 hrs using annexin-V/FITC/propidium iodide staining by flow cytometry analysis (reference value: 2.05%). Type of assay: functional. The essentials: as §1
The subject of assay [7] is HepG2. Description: Cytotoxicity against human HepG2 cells after 24 hrs by MTT assay. Type of assay: functional, cell-based. The conditions noted are these: HepG2, 24 h. (In general: Tetrazolium assays rely on reduction of a dye to a coloured formazan, in cell work by metabolically active cells.)
Assay [8] concerns HepG2. Nature of the assay: Cytotoxicity against human HepG2 cells after 48 hrs by MTT assay. The format is functional, cell-based. The conditions noted are these: HepG2, 48 h.
Assay [9] has as its system HepG2. Description: Induction of apoptosis in human HepG2 cells assessed as viable cells at 0.5 uM after 24 hrs using annexin-V/FITC/propidium iodide staining by flow cytometry analysis (reference value: 94.29%). The format is functional. The conditions noted are these: HepG2, 24 h, read-out: Activity. The essentials:
as §1

The test system of assay [10] is HepG2. Description: Induction of apoptosis in human HepG2 cells assessed as necrotic cells at 0.25 uM after 24 hrs using annexin-V/FITC/propidium iodide staining by flow cytometry analysis (reference value: 0.51%). Type of assay: functional. The essentials:
as §1

In assay [11] the test system is HepG2. Nature of the assay: Induction of apoptosis in human HepG2 cells assessed as late apoptotic cells at 0.5 uM after 24 hrs using annexin-V/FITC/propidium iodide staining by flow cytometry analysis (reference value: 3.16%). Type of assay: functional. The method, boiled down: as §1
For assay [12], the system named is HepG2. Nature of the assay: Induction of apoptosis in human HepG2 cells assessed as early apoptotic cells at 0.25 uM after 24 hrs using annexin-V/FITC/propidium iodide staining by flow cytometry analysis (reference value: 2.05%). Type of assay: functional. The method, boiled down: as §1
The test system of assay [13] is HepG2. Description: Induction of apoptosis in human HepG2 cells assessed as early apoptotic cells at 0.5 uM after 24 hrs using annexin-V/FITC/propidium iodide staining by flow cytometry analysis (reference value: 2.05%). The format is functional. The essentials: as §1
Assay [14] concerns HepG2. Nature of the assay: Induction of apoptosis in human HepG2 cells assessed as viable cells at 1 uM after 24 hrs using annexin-V/FITC/propidium iodide staining by flow cytometry analysis (reference value: 94.29%). Type of assay: functional. The conditions noted are these: HepG2, 24 h, read-out: Activity. The method, boiled down:
as §1

Assay [15] relates to HT-29. Description: Cytotoxicity against human HT-29 cells after 24 hrs by MTT assay. The conditions noted are these: HT-29, 24 h. The format is functional, cell-based.
Assay [16] has as its system HepG2. Nature of the assay: Induction of apoptosis in human HepG2 cells assessed as late apoptotic cells at 1 uM after 24 hrs using annexin-V/FITC/propidium iodide staining by flow cytometry analysis (reference value: 3.16%). Type of assay: functional. The essentials: as §1
The test system of assay [17] is HT-29. Nature of the assay: Cytotoxicity against human HT-29 cells after 48 hrs by MTT assay. Type of assay: functional, cell-based. The conditions noted are these: HT-29, 48 h.
Assay [18] is described as follows: Cytotoxicity against mouse BNL-CL2 cells at 10 uM after 48 hrs by MTT assay. Type of assay: functional.
The subject of assay [19] is HepG2. Nature of the assay: Induction of apoptosis in human HepG2 cells assessed as morphological changes at 0.5 to 1 uM after 24 hrs using Hoechst 33258 staining by fluorescence microscopic analysis. The format is functional, cell-based. The essentials: as §2
In assay [20] the test system is HepG2. Nature of the assay: Ratio of berberine IC50 to compound IC50 for human HepG2 cells. The format is functional.
In assay [21] the test system is HepG2. Nature of the assay: Cytotoxicity against human HepG2 cells after 24 to 72 hrs by MTT assay. The format is functional, cell-based. The essentials:
(§3)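 HepG2 cells exposed to a range of concentrations for 24, 48 and 72 h. Viability then read by MTT. Data are means ± SD of at least three replicates from three independent experiments.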

For assay [22], the system named is HepG2. Description: Cytotoxicity against human HepG2 cells by MTT assay. The format is functional, cell-based. The conditions noted are these: TDE = time-dependent effect. The essentials:
as §3

Calls of active or inactive are those of the source. The rule behind the calls is not given here.

As a reminder, the IC50 is the concentration that gives 50% inhibition. Higher therefore signals lower potency. `COc1ccc2cc3[n+](cc2c1OC)CCc1cc2c(cc1-3)OCO2.[Cl-]` [BERBERINE CHLORIDE]: the Activity was determined as 1.17% in the assay with HepG2 [1]; 1.88% with HepG2 [2]; 6.4% in the assay with HepG2 [4]; 3.77% in the assay with HepG2 [6]; 0.84% in the assay with HepG2 [10]; 4.49% in the assay on HepG2 [11]. The Activity in the assay on HepG2 [12] is 2.99%; in the assay with HepG2 [13], 4.39%; in the assay with HepG2 [16] it was 5.51%. Further, the viability at 0.25 µM with HepG2 [3] amounted to 89.8%. The outcome in the assay on HepG2 [5] was Active. For the same compound, the IC50 with HepG2 [7] is 11200 nM; in the assay on HepG2 [8], 8320 nM; in the assay on HT-29 [15] it was over 20000 nM; in the assay with HT-29 [17], 8450 nM. For the same compound, in the assay on HepG2 [9], the viability at 0.5 µM came to 90%. The viability at 1 µM in the assay with HepG2 [14] is 88.8%.

For `COc1ccc2cc3[n+](cc2c1OC/C=C(\C)CC/C=C(\C)CCC=C(C)C)CCc1cc2c(cc1-3)OCO2.[Br-]`, the Activity in [18] is under 20%; in the assay with HepG2 [1], 2.48%; in the assay on HepG2 [2] it was 17.08%; with HepG2 [4], 3.2%; in the assay with HepG2 [6], 2.39%; with HepG2 [10] it was 3.73%. The Activity is 17.4% in the assay on HepG2 [11]; 1.66% in the assay with HepG2 [12]; 8.71% in the assay on HepG2 [13]; “Dose-dependent effect” in the assay with HepG2 [21]; “tde” in the assay on HepG2 [22]; 11.28% with HepG2 [16]. The viability at 0.25 µM in the assay with HepG2 [3] is 91.4%. Further, the result in the assay with HepG2 [19] was Active. For the same compound, the IC50 is 210 nM in the assay on HepG2 [7], 80 nM with HepG2 [8], 1820 nM in the assay on HT-29 [15] and 270 nM with HT-29 [17]. The viability at 0.5 µM in the assay with HepG2 [9] was found to be 71.4%. For the same compound, the “Ratio IC50” value in the assay on HepG2 [20] is reported as 104. Also, the viability at 1 µM with HepG2 [14] came out at 69.2%.

Consider `COc1ccc2cc3[n+](cc2c1OC/C=C(\C)CCC=C(C)C)CCc1cc2c(cc1-3)OCO2`, for which the 50% inhibitory concentration (IC50) in the assay on HepG2 [7] amounted to 210 nM; in the assay with HepG2 [8], 170 nM; in the assay on HT-29 [15], 1210 nM; in the assay with HT-29 [17] it was 140 nM.

For `COc1ccc2cc3[n+](cc2c1OCC=C(C)C)CCc1cc2c(cc1-3)OCO2`, the IC50 with HepG2 [7] was found to be 4670 nM; with HepG2 [8], 3170 nM; in the assay on HT-29 [15], 10800 nM; in the assay on HT-29 [17], 1750 nM.

Consider `CCCCOc1c(OC)ccc2cc3[n+](cc12)CCc1cc2c(cc1-3)OCO2`, for which the IC50 came out at 1810 nM in the assay on HepG2 [7], 970 nM in the assay on HepG2 [8], 4410 nM in the assay on HT-29 [15] and 870 nM in the assay on HT-29 [17].

Turning to `CCCCCCCCCCCCOc1c(OC)ccc2cc3[n+](cc12)CCc1cc2c(cc1-3)OCO2.[Br-]`, in assay [18], the Activity was under 20%. The IC50 in the assay with HepG2 [7] came to 260 nM; in the assay with HepG2 [8], 100 nM; in the assay on HT-29 [15] it was 930 nM; with HT-29 [17] it was 280 nM.

Consider `CCCCCCCCOc1c(OC)ccc2cc3[n+](cc12)CCc1cc2c(cc1-3)OCO2`, for which the IC50 in the assay with HepG2 [7] is 190 nM; in the assay on HepG2 [8] it was 100 nM; with HT-29 [15], 480 nM; with HT-29 [17], 80 nM.

In the case of `COc1ccc2cc3[n+](cc2c1O)CCc1cc2c(cc1-3)OCO2` [BERBERRUBINE CHLORIDE], the IC50 with HepG2 [7], with HepG2 [8], in the assay with HT-29 [15] and in the assay on HT-29 [17] was over 50000 nM each time.
